“And” between values parts separate entries of the source, which are not always exact repeats. Identical values can stand only once.
What was measured:
Rattus norvegicus [1] = experiment: Change in systolic blood pressure after iv administration of 100 ug/Kg in anesthetized rats; assay type: functional, Artery
Summary of the method: (§1)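 Male Wistar rats (299 ± 3 g) were anesthetized with ethylurethane ip, tracheally cannulated and breathing spontaneously, at 37 °C, and stabilized for 60 min. Doses of 50-3200 µg/kg (ratio 2.0) in saline were injected by femoral vein, 50 µL each. Recordings: femoral arterial BP, electromagnetic abdominal-aortic flow, SV from integrated pulsatile flow, polygraphic RF. Peak changes, mean ± SE, n = 12 (n = 7 at 3200).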

Rattus norvegicus [2] = experiment: Change in heart rate after iv administration of 3200 ug/Kg in anesthetized rats; assay type: functional
Summary of the method: (§2)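 Adult male Wistar rats under ip ethylurethane (10% w/v in saline, 1 mL/kg) with tracheal cannula and spontaneous breathing, kept at 37 °C. Arterial BP was recorded by femoral artery catheter; compound in saline (50 µL) was given via femoral vein at 50–3200 µg/kg, ratio 2.0. Peak change is given as mean ± SE, n = 12 (n = 7 at 3200 µg/kg).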

Rattus norvegicus [3] = experiment: Maximum rate of rise of the left ventricular isovolumetric pressure was measured after iv administration of 1600 ug/Kg in the presence of acetylcholine (agonist) in anesthetized rats; assay type: functional, Heart left ventricle
Summary of the method: (§3)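 Anesthetized male Wistar rats, two groups of 8, received 400 or 1600 µg/kg iv. Before and after this dose, iv agonist challenges were given: noradrenaline 1 µg/kg, adrenaline, acetylcholine 2.50 µg/kg, or isoprenaline. Systolic/diastolic BP, heart rate and dP/dt responses were recorded before (control) and after dosing; significance was set at p < 0.05 versus control.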

Rattus norvegicus [4] = experiment: Maximum rate of rise of the left ventricular isovolumetric pressure was measured after iv administration of 400 ug/Kg in the presence of isoprenaline (agonist) in anesthetized rats; assay type: functional, Heart left ventricle; summary of the method: as §3
Rattus norvegicus [5] = experiment: Change in systolic blood pressure after iv administration of 1600 ug/Kg in anesthetized rats; assay type: functional, Artery; summary of the method: as §1
Rattus norvegicus [6] = experiment: Change in systolic blood pressure after iv administration of 3200 ug/Kg in anesthetized rats; assay type: functional, Artery; summary of the method: as §1
Rattus norvegicus [7] = experiment: Maximum rate of rise of the left ventricular isovolumetric pressure was measured after iv administration of 50 ug/Kg in anesthetized rats; assay type: functional, Heart left ventricle
Summary of the method: (§4)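 Urethane-anesthetized (10% w/v, […] ip in saline) adult male Wistar rats, trachea cannulated, breathing spontaneously, 37 °C. Femoral artery catheter for blood pressure, femoral vein for dosing. Sequential iv doses 50–3200 µg/kg (ratio 2.0) in saline, each given after parameters returned to baseline. Peak changes recorded; means ± SE, n = 12 (n = 7 at 3200 µg/kg).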

Rattus norvegicus [8] = experiment: Change in heart rate after iv administration of 400 ug/Kg in the presence of isoprenaline (agonist) in anesthetized rats; assay type: functional
Summary of the method: (§5)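 Urethane-anesthetized male Wistar rats (16 rats, two equal groups) received 400 or 1600 µg/kg compound iv. Cardiovascular responses to iv agonist boluses (noradrenaline 1 µg/kg, acetylcholine 2.50 µg/kg, adrenaline, isoprenaline) were measured before and after compound dosing. Peak responses are given as mean ± SE; p < 0.05 versus control mean.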

Rattus norvegicus [9] = experiment: Change in heart rate after iv administration of 400 ug/Kg in the presence of adrenaline (agonist) in anesthetized rats; assay type: functional; summary of the method: as §5
Rattus norvegicus [10] = experiment: Change in stroke volume after iv administration of 800 ug/Kg in anesthetized rats; assay type: functional; summary of the method: as §1
Rattus norvegicus [11] = experiment: Change in stroke volume after iv administration of 1600 ug/Kg in anesthetized rats; assay type: functional; summary of the method: as §1
Rattus norvegicus [12] = experiment: Change in diastolic blood pressure after iv administration of 800 ug/Kg compound (treatment with reserpine(5 mg/kg/day for 2 days, ip)in anesthetized rats; assay type: functional, Artery
Summary of the method: (§6)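 In anesthetized male Wistar rats, responses to iv compound (200–1600 µg/kg, ratio 2.0) were measured alone and under three pretreatments: continuous iv papaverine infusion (1 mg/kg/min), ip reserpine (5 mg/kg/day for 2 days), or iv hexamethonium (5 mg/kg). Peak changes are given as mean ± SE, n = 6 per group; p < 0.05 versus control.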

Rattus norvegicus [13] = experiment: Change in stroke volume after iv administration of 3200 ug/Kg in anesthetized rats; assay type: functional; summary of the method: as §1
Rattus norvegicus [14] = experiment: Change in diastolic blood pressure after iv administration of 400 ug/Kg in the presence of acetylcholine (agonist) in anesthetized rats; assay type: functional, Artery; summary of the method: as §5
Rattus norvegicus [15] = experiment: Change in systolic blood pressure after iv administration of 4.12 uM/Kg in anesthetized rats; assay type: functional, Artery
Summary of the method: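 Doses were 4.12 µM/kg (two agents), guanethidine 25, clonidine 0.108, hexamethonium 12, reserpine 8, papaverine 5 and histamine […]. Peak changes in systolic BP or HR were recorded.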

Rattus norvegicus [16] = experiment: Change in systolic blood pressure after iv administration of 800 ug/Kg in anesthetized rats; assay type: functional, Artery; summary of the method: as §4
Rattus norvegicus [17] = experiment: Change in diastolic blood pressure after iv administration of 400 ug/Kg in the presence of adrenaline (agonist) in anesthetized rats; assay type: functional, Artery; summary of the method: as §5
Rattus norvegicus [18] = experiment: Change in diastolic blood pressure after iv administration of 800 ug/Kg compound (treatment with papaverine(1 mg/Kg/min, iv)in anesthetized rats; assay type: functional, Artery; summary of the method: as §6
Rattus norvegicus [19] = experiment: Change in diastolic blood pressure after iv administration of 200 ug/Kg in anesthetized rats; assay type: functional, Artery; summary of the method: as §2
Rattus norvegicus [20] = experiment: Change in respiratory frequency after iv administration of 400 ug/Kg in anesthetized rats; assay type: functional; summary of the method: as §1
Rattus norvegicus [21] = experiment: Maximum rate of rise of the left ventricular isovolumetric pressure was measured after iv administration of 1600 ug/Kg in the presence of isoprenaline (agonist) in anesthetized rats; assay type: functional, Heart left ventricle; summary of the method: as §3
Rattus norvegicus [22] = experiment: Change in diastolic blood pressure after iv administration of 400 ug/Kg in the presence of isoprenaline (agonist) in anesthetized rats; assay type: functional, Artery; summary of the method: as §5
Rattus norvegicus [23] = experiment: Change in diastolic blood pressure after iv administration of 1600 ug/Kg compound (treatment with reserpine(5 mg/kg/day for 2 days, ip)in anesthetized rats; assay type: functional, Artery; summary of the method: as §6
Rattus norvegicus [24] = experiment: Change in systolic blood pressure after iv administration of 200 ug/Kg in anesthetized rats; assay type: functional, Artery; summary of the method: as §1
Rattus norvegicus [25] = experiment: Change in diastolic blood pressure after iv administration of 3200 ug/Kg in anesthetized rats; assay type: functional, Artery; summary of the method: as §2
Rattus norvegicus [26] = experiment: Change in heart rate after iv administration of 800 ug/Kg in anesthetized rats; assay type: functional; summary of the method: as §1
Rattus norvegicus [27] = experiment: Change in mean aortic flow after iv administration of 200 ug/Kgin anesthetized rats; assay type: functional; summary of the method: as §1
Rattus norvegicus [28] = experiment: Change in systolic blood pressure after iv administration of 1600 ug/Kg compound (treatment with reserpine(5 mg/kg/day for 2 days, ip)in anesthetized rats; assay type: functional, Artery
Summary of the method: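 Urethane-anesthetized male Wistar rats, 6 per group, received iv doses of 200-1600 µg/kg (ratio 2.0) given alone or under a pretreatment. Pretreatments were continuous iv papaverine infusion (1 mg/kg/min), reserpine 5 mg/kg/day ip for 2 days, or hexamethonium 5 mg/kg iv. Peak changes in femoral arterial BP and HR were recorded; values are mean ± SE.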

COc1ccc(C2C(c3ccc(OC)c(OC)c3)[C@H](C(=O)NCCCC/N=C(\N)NCC=C(C)C)[C@@H]2C(=O)NCCCC/N=C(\N)NCC=C(C)C)cc1OC (stereo partly specified) [CARACASANDIAMIDE]
BP (Rattus norvegicus [1]): 12 mmHg
Change in BP (Rattus norvegicus [1]): 12%
Change in heart rate (Rattus norvegicus [2]): -11%
Heart rate (Rattus norvegicus [2]): -41 beats min-1
dP/dt (Rattus norvegicus [3]): -6821 mmHg s-1
dP/dt (Rattus norvegicus [4]): 13696 mmHg s-1
BP (Rattus norvegicus [5]): -41 mmHg
Change in BP (Rattus norvegicus [5]): -39%
BP (Rattus norvegicus [6]): -48 mmHg
Change in BP (Rattus norvegicus [6]): -46%
Change in dP/dt (Rattus norvegicus [7]): 17%
dP/dt (Rattus norvegicus [7]): 1070 mmHg s-1
Heart rate (Rattus norvegicus [8]): 69 beats min-1
Heart rate (Rattus norvegicus [9]): 24 beats min-1
Change in stroke volume (Rattus norvegicus [10]): -43%
Stroke volume (Rattus norvegicus [10]): -86 µL
Change in stroke volume (Rattus norvegicus [11]): -48%
Stroke volume (Rattus norvegicus [11]): -97 µL
BP (Rattus norvegicus [12]): -12 mmHg
Change in stroke volume (Rattus norvegicus [13]): -58%
Stroke volume (Rattus norvegicus [13]): -117 µL
BP (Rattus norvegicus [14]): -45 mmHg
BP (Rattus norvegicus [15]): -43 mmHg
BP (Rattus norvegicus [16]): -30 mmHg
Change in BP (Rattus norvegicus [16]): -29%
BP (Rattus norvegicus [17]): 5 mmHg
BP (Rattus norvegicus [18]): -16 mmHg
BP (Rattus norvegicus [19]): -13 mmHg
Change in BP (Rattus norvegicus [19]): -17%
Change in respiratory frequency (Rattus norvegicus [20]): -3 beats min-1 and -3%
dP/dt (Rattus norvegicus [21]): 14552 mmHg s-1
BP (Rattus norvegicus [22]): -49 mmHg
BP (Rattus norvegicus [23]): -15 mmHg
BP (Rattus norvegicus [24]): -14 mmHg
Change in BP (Rattus norvegicus [24]): -13%
BP (Rattus norvegicus [25]): -53 mmHg
Change in BP (Rattus norvegicus [25]): -68%
Change in heart rate (Rattus norvegicus [26]): -4%
Heart rate (Rattus norvegicus [26]): -16 beats min-1
Mean aortic flow (Rattus norvegicus [27]): -14 mL/min
BP (Rattus norvegicus [28]): -16 mmHg
